According to ChEMBL document CHEMBL1125750, “Dual antagonists of platelet activating factor and histamine. Identification of structural requirements for dual activity of N-Acyl-4-(5,6-dihydro-11H-benzo [5,6]cyclohepta-[1,2-b]pyridin-11-ylidene)piperidines” (J Med Chem, 1991):

system: Cavia porcellus; assay: Compound tested for its %inhibition of guinea pig bronchospasm at a peroral dose of 10 mg/kg and after 2 hr followed by iv challenge with 0.4 micro g/kg of histamine.; type: functional; details: Bronchiole, route oral

Row | Structure (SMILES) | inhibition in vivo at 10 mg/kg
1 | Cc1nnc2n1-c1sc(CCC(=O)N3CCOCC3)cc1C(c1ccccc1Cl)=NC2 [APAFANT] | 7%

system: not listed separately; assay: %inhibition of guinea pig bronchospasm at a peroral dose of 10 mg/kg and after 2 hr followed by iv challenge with 0.4 micro g/kg of PAF; type: functional; details: Cavia porcellus, Bronchiole, route oral
Outline: (§1)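 Compound given orally 2 h before an iv PAF challenge at 0.4 µg/kg. Values are reported as mean ± standard error of the mean unless noted otherwise, with N animals per determination.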

Row | Structure (SMILES) | inhibition in vivo at 10 mg/kg
2 | Cc1nnc2n1-c1sc(CCC(=O)N3CCOCC3)cc1C(c1ccccc1Cl)=NC2 [APAFANT] | 99%

system: Cavia porcellus; assay: Compound tested for its %inhibition of guinea pig bronchospasm at a peroral dose of 10 mg/kg and after 2 hr followed by iv challenge with 0.4 micro g/kg of PAF.; type: functional; details: Bronchiole, route oral; outline: as §1

Row | Structure (SMILES) | inhibition in vivo at 10 mg/kg
3 | Cc1nnc2n1-c1sc(CCC(=O)N3CCOCC3)cc1C(c1ccccc1Cl)=NC2 [APAFANT] | 60%

system: Cavia porcellus; assay: Compound tested for inhibition of guinea pig bronchospasm at a peroral dose of 10 mg/Kg and after 2 hr followed by iv challenge with 0.4 ug/Kg of PAF; type: functional, Bronchiole; details: not given

Row | Structure (SMILES) | Inhibition
4 | CC(=O)N1CCC(=C2c3ccccc3CCc3cccnc32)CC1 | 44%

molecular target: Histamine H1 receptor (Rattus norvegicus, UniProt P31390); assay: Binding affinity to histamine H1 receptor in rat brain membranes was evaluated using [3H]-pyrilamine as radioligand; type: cell membranes; details: not given
Sequence (P31390 whole entry): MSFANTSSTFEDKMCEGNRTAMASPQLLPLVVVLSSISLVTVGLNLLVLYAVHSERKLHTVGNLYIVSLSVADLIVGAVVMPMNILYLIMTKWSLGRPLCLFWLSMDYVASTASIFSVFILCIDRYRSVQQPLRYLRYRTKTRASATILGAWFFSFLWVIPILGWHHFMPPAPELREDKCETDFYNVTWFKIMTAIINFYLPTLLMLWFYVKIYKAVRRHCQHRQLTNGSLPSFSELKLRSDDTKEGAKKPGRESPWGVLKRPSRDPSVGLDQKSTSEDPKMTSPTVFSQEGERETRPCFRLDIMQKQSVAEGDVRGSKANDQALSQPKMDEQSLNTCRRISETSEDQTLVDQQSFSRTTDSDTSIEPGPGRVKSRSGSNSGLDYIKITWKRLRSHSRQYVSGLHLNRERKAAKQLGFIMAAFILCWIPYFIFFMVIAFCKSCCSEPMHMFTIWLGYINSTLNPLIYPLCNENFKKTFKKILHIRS

Row | Structure (SMILES) | Ki
5 | COc1ccc2c(c1)CCc1cccnc1C2=C1CCN(C(C)=O)CC1 | 1600 nM
6 | CC(=O)N1CCC(=C2c3ccc(O)cc3CCc3cccnc32)CC1 | > 6300 nM
7 | CC(=O)N(C)CC/C=C1/c2ccc(Cl)cc2CCc2cccnc21 | 850 nM
8 | CC(=O)N1CCC(=C2c3ccccc3CCc3cccnc32)CC1 | 2000 nM
9 | CC(=O)N1CCC(=C2c3ccccc3CCc3ccccc32)CC1 | 5000 nM
10 | CC(=O)N(C)CC/C=C1\c2ccc(Cl)cc2CCc2cccnc21 | 290 nM
11 | CC(=O)N1CCC(=C2c3ccc(C)cc3CCc3cccnc32)CC1 | 190 nM
12 | O=C(c1ccccc1)N1CCC(=C2c3ccc(Cl)cc3CCc3cccnc32)CC1 | 190 nM
13 | CC(=O)N1CCC(=C2c3cc(Cl)ccc3CCc3cccnc32)CC1 | 1500 nM
14 | CC(=O)N1CCC(=C2c3cc(F)ccc3CCc3cccnc32)CC1 | 2900 nM
15 | CC(=O)N1CCC(=C2c3cc(F)c(F)cc3CCc3cccnc32)CC1 | 10000 nM
16 | CC(=O)N1CCC(=C2c3ccc(Cl)cc3CCc3cccnc32)CC1 [SCH-37370] | 320 nM
17 | O=CN1CCC(=C2c3ccc(Cl)cc3CCc3cccnc32)CC1 | 21 nM
18 | CC(=O)C1CCC(=C2c3ccc(Cl)cc3CCc3cccnc32)CC1 (stereo not given) | 1200 nM
19 | CCCC(=O)N1CCC(=C2c3ccc(Cl)cc3CCc3cccnc32)CC1 | 51 nM
20 | CC(=O)N1CCC(=C(c2ccc(Cl)cc2)c2ccccn2)CC1 | > 6300 nM
21 | CN1CCC(=C2c3ccccc3CCc3cccnc32)CC1 [AZATADINE] | 3.9 nM
22 | CC(C)(C)C(=O)N1CCC(=C2c3ccc(Cl)cc3CCc3cccnc32)CC1 | 81 nM
23 | CCC(=O)N1CCC(=C2c3ccc(Cl)cc3CCc3cccnc32)CC1 | 48 nM
24 | CC(=O)N1CCC(=C2c3ccc(F)cc3CCc3cccnc32)CC1 | 720 nM
25 | CC(=O)N1CCC(=C2c3cc(Cl)c(Cl)cc3CCc3cccnc32)CC1 | 3100 nM

system: Cavia porcellus; assay: Compound tested for its %inhibition of guinea pig bronchospasm at a peroral dose of 10 mg/Kg and after 2 hr followed by iv challenge with 10 ug/Kg of histamine; details: not given

Row | Structure (SMILES) | Inhibition
26 | CC(=O)N1CCC(=C2c3ccc(Br)cc3CCc3cccnc32)CC1 | 99%
27 | CC(=O)N1CCC(=C2c3ccc(Cl)cc3CCc3cccnc32)CC1 [SCH-37370] | 99%

system: Cavia porcellus; assay: as above; details: not given; remark: another data set of the same source

Row | Structure (SMILES) | Inhibition
28 | CC(=O)N1CCC(=C2c3ccccc3CCc3cccnc32)CC1 | 96%
29 | CC(=O)N1CCC(=C2c3cc(F)c(F)cc3CCc3cccnc32)CC1 | 0%

system: Cavia porcellus; assay: Compound tested for its %inhibition of guinea pig bronchospasm at a peroral dose of 3 mg/Kg and after 2 hr followed by iv challenge with 0.4 ug/Kg of histamine; details: not given

Row | Structure (SMILES) | Inhibition
30 | CC(=O)N1CCC(=C2c3ccc(F)cc3CCc3cccnc32)CC1 | 79%
